Laboratory results as given in ChEMBL document CHEMBL4665795, “Synthesis and Evaluation of 4-Hydroxycoumarin Imines as Inhibitors of Class II Myosins” (J Med Chem, 2020).
Calls of active or inactive are those of the source. No cut-off for these calls is given here.

Legend:
Mus musculus [1] = species: Mus musculus; assay: Inhibition of C57Bl6 mouse […] assessed as reduction in action potential in mouse diaphragm at 100 uM
[2] = Inhibition of actin-activated rabbit skeletal muscle myosin 2 assessed as phosphate level incubated for 6 to 24 mins by spectrophotometric method; parameters: species or system Oryctolagus cuniculus
Procedure, shortened: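 Actin-activated ATPase run at 30 °C in assay buffer with 32 µM actin and 2 mM ATP. Phosphate production followed over time by absorbance in stopped-time format. IC50 from four-parameter logistic fit. N is the number of fully independent titrations.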

Mus musculus [3] = species: Mus musculus; assay: Inhibition of C57Bl6 mouse skeletal muscle myosin assessed as inhibition of phrenic nerve stimulation-induced contraction in mouse diaphragm at 100 uM relative to control
Procedure, shortened: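 Mouse phrenic nerve-hemidiaphragm preparation used ex vivo. Muscle contraction evoked by phrenic nerve stimulation, recorded with and without compound.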

[4] = Selectivity ratio of IC50 for actin-activated bovine heart muscle myosin 2 to IC50 for actin-activated rabbit skeletal muscle myosin 2
[5] = Kinetic solubility in pH 7.4 PBS incubated for 1 hr; assay type: physicochemical; conditions: for Kinetic_solubility: buffer, pH 7.4, 1 h
[6] = Inhibition of rabbit skeletal muscle myosin 2 assessed as reduction in actin-sliding velocity incubated for 1 min by inverted microscopic analysis; parameters: species or system Oryctolagus cuniculus
Procedure, shortened: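 In vitro motility assay at 30 °C with skeletal myosin loaded at 100 µg mL-1 on a coverslip. Fluorescent actin filament sliding velocity recorded across compound concentrations. IC50 obtained by curve fit.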

HL-60 = assay: Cytotoxicity against human HL-60 cells assessed as reduction in cell viability incubated for 48 hrs by hemocytometer based trypan-blue exclusion assay; conditions: HL-60, 48 h
[7] = Competitive binding affinity to skeletal myosin S1 (unknown origin) assessed as reduction in Blebbistatin-induced fluorescence intensity incubated for 1 hr by fluorescence based assay; parameters: species or system Homo sapiens
[8] = Half life in pH 7.4 PBS at 100 uM by UV-VIS spectroscopic method; assay type: physicochemical
[9] = Inhibition of actin-activated rabbit skeletal muscle myosin 2; parameters: species or system Oryctolagus cuniculus
[10] = Binding affinity to skeletal myosin S1 (unknown origin) assessed as fluorescence intensity in presence of ATP; parameters: species or system Homo sapiens
Procedure, shortened: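 Skeletal myosin S1 binding read by fluorescence of 2 µM blebbistatin probe (λex 440 nm, em 560 nm) in assay buffer with 1 mM ATP at 22-25 °C. Signal without S1 was subtracted and normalised to Fmax. Direct Kd came from S1 titration fit to a quadratic single-site equation. Competition used 1 µM S1 and 1 hr incubation with analog; IC50 from a four-parameter fit was converted to Ki. N = 1.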

SMILES	inhibition (Mus musculus [1])	IC50 [2] [µM]	inhibition (Mus musculus [3]) [%]	Ratio IC50 [4]	further results
C/C(=N\CCCO)c1c(O)c2ccccc2oc1=O	Active	31	72	1.2	
CC/C(=N\Cc1ccccc1)c1c(O)c2ccccc2oc1=O		≥ 100			
C/C(=N\C(C)C)c1c(O)c2ccccc2oc1=O	Active	≥ 100	94		
CCCC/N=C(\C)c1c(O)c2ccccc2[nH]c1=O		≥ 100	48		
CCC/N=C(\C)c1c(O)c2ccccc2[nH]c1=O		≥ 100	41		
CCC/N=C(\C)c1c(O)c2ccccc2oc1=O		31		1.7	
CCCCC/N=C(\C)c1c(O)c2cc([N+](=O)[O-])ccc2oc1=O		≥ 100			
C/C(=N\Cc1cccnc1)c1c(O)c2ccccc2oc1=O		3		5.6	
CCCCC/N=C(\C)c1c(O)c2ccccc2[nH]c1=O	Active	≥ 100	99		
C/C(=N\Cc1ccccc1)c1c(O)c2ccccc2oc1=O		0.8		9.1	IC50 [7]: 5.3 µM; Ki [7]: 0.8 µM; Kinetic_solubility [5]: 103 µM; IC50 (HL-60): 801 µM
C/C(=N\OCc1ccccc1)c1c(O)c2ccccc2oc1=O		≥ 100			
C/C(=N\Nc1ccccc1)c1c(O)c2ccccc2oc1=O		2		13.5	
C/C(=N\CC(C)C)c1c(O)c2ccccc2oc1=O		≥ 100	22	< 0.34	
C/C(=N\CCO)c1c(O)c2ccccc2[nH]c1=O	Active	≥ 100	94		
C/C(=N\CC(C)C)c1c(O)c2ccccc2[nH]c1=O	Active	≥ 100	71		
CCC(C)/N=C(\C)c1c(O)c2ccccc2oc1=O (configuration not stated)		≥ 100	21		

The next lines start with results.

inhibition (Mus musculus [1])	IC50 [2] [µM]	inhibition (Mus musculus [3]) [%]	Ratio IC50 [4]	SMILES	further results
inactive	2.1	96	2.8	CCCC/N=C(\C)c1c(O)c2ccccc2oc1=O	Kinetic_solubility [5]: 607 µM; IC50 [6]: 2.8 µM
Active	≥ 100	80		C/N=C(\C)c1c(O)c2ccccc2oc1=O	IC50 (HL-60): 408 µM
	≥ 100	16		C/C(=N\Cc1ccccc1)c1c(O)c2ccccc2[nH]c1=O	
	1.2		2.4	CCCCCC/N=C(\C)c1c(O)c2ccccc2oc1=O	
Active	6.8	86	3.2	C/C(=N\Cc1ccccn1)c1c(O)c2ccccc2oc1=O	
	≥ 100	18		C/C(=N\C(C)C)c1c(O)c2ccccc2[nH]c1=O	
Active	92	87	1	C/C(=N\CCO)c1c(O)c2ccccc2oc1=O	IC50 (HL-60): 590 µM
	10		0.5	C/C(=N\Cc1cccc(C)c1)c1c(O)c2ccccc2oc1=O	
inactive	8.5	98	> 12	C/C(=N\Cc1ccncc1)c1c(O)c2ccccc2oc1=O	solubility kinetic at 1 h ([5]; PBS, pH 7.4, read-out: Kinetic_solubility): > 400 µM; half-life at 100 µM [8]: 84 h
	47		2.1	CC/N=C(\C)c1c(O)c2ccccc2oc1=O	
	0.8		9.9	C/C(=N\Cc1ccc(C)cc1)c1c(O)c2ccccc2oc1=O	
	≥ 100			C/C(=N\Cc1ccccc1)c1c(O)c2cc([N+](=O)[O-])ccc2oc1=O	
Active	≥ 100	73		CC(=N)c1c(O)c2ccccc2oc1=O	
	2		3.3	CCCCC/N=C(\C)c1c(O)c2ccccc2oc1=O	
Active	≥ 100	72		C/C(=N\CC1CCCCC1)c1c(O)c2ccccc2[nH]c1=O	
	≥ 100			CCC/C(=N\Cc1ccccc1)c1c(O)c2ccccc2oc1=O	
	≥ 100			CCCC/N=C(\C)c1c(O)c2ccccc2n(C)c1=O	
	≥ 100			C/C(=N\Cc1ccccc1C)c1c(O)c2ccccc2oc1=O	
Active	≥ 100	98		CCC(C)/N=C(\C)c1c(O)c2ccccc2[nH]c1=O (configuration not stated)	
Active	0.5	99		Cc1ccc2c(c1)C(=O)[C@]1(O)CCN(c3ccccc3)C1=N2	IC50 [9]: 0.01 µM; Kd [10]: 0.4 µM
